# Measurements published in ChEMBL document CHEMBL1781959, “Synthesis and in vitro antitumor activity of substituted quinazoline and quinoxaline derivatives: search for anticancer agent” (Eur J Med Chem, 2011).
# Key:
# [1] = system: RXF 393; assay: Cytotoxicity against human RXF393 cells after 48 hrs by SRB assay; type: cell-based; conditions: rxf 393, 48 h
# Procedure, shortened: (§1)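 NCI-60 five-dose screen in RPMI 1640 with 5% FBS and 2 mM L-glutamine; 5000–40,000 cells/well, 24 h pre-incubation. DMSO stocks diluted to 0.01, 0.1, 1, 10 and 100 μM final; 48 h at 37 °C, 5% CO2. Fixed with TCA (10% final adherent, 16% suspension), stained with 0.4% SRB, A515. GI50, TGI and LC50 taken from time-zero, control and test absorbances.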
# [2] = system: BT-549; assay: Growth inhibition of human BT549 cells after 48 hrs by SRB assay; type: functional; conditions: BT-549, 48 h
# Procedure, shortened: (§2)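 NCI 60-panel five-dose assay at 0.01, 0.1, 1, 10 and 100 μM. Cells in RPMI 1640 with 5% FBS and 2 mM L-glutamine, preincubated 24 h, with time-zero plates TCA-fixed. Drug exposure 48 h at 37 °C. Read by SRB staining at 515 nm. GI50 is the concentration where [(Ti−Tz)/(C−Tz)]×100 = 50, taken from log concentration versus % growth curves.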
# [3] = system: HCC 2998; assay: Cytotoxicity against human HCC2998 cells after 48 hrs by SRB assay; type: cell-based; conditions: hcc 2998, 48 h; procedure, shortened: as §1
# [4] = system: HCT-15; assay: Growth inhibition of human HCT15 cells after 48 hrs by SRB assay; type: functional; conditions: HCT-15, 48 h; procedure, shortened: as §2
# [5] = system: U-251; assay: Cytotoxicity against human U251 cells after 48 hrs by SRB assay; type: cell-based; conditions: u-251, 48 h
# Procedure, shortened: (§3)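 NCI-60 five-dose screen. Cells grown in RPMI 1640 with 5% FBS and 2 mM L-glutamine and pre-incubated 24 h; a time-zero plate is TCA-fixed. Drug added at 0.01, 0.1, 1, 10 and 100 µM (DMSO stock) for 48 h at 37 °C, 5% CO2. Fixed with cold TCA (10% final for adherent, 16% for suspension cells), stained with 0.4% SRB, A515. GI50, TGI and LC50 taken from dose-response curves.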
# [6] = Cytotoxicity against human […] cells after 48 hrs by SRB assay; type: cell-based; procedure, shortened: as §1
# [7] = system: COLO 205; assay: Growth inhibition of human COLO205 cells after 48 hrs by SRB assay; type: functional; conditions: COLO 205, 48 h; procedure, shortened: as §2
# [8] = system: CAKI-1; assay: Cytotoxicity against human Caki1 cells after 48 hrs by SRB assay; type: cell-based; conditions: caki-1, 48 h; procedure, shortened: as §1
# [9] = system: A549; assay: Growth inhibition of human A549 cells after 48 hrs by SRB assay; type: functional; conditions: A549, 48 h; procedure, shortened: as §2
# [10] = system: ACHN; assay: Growth inhibition of human ACHN cells after 48 hrs by SRB assay; type: functional; procedure, shortened: as §2
# [11] = system: SNB-19; assay: Cytotoxicity against human SNB19 cells after 48 hrs by SRB assay; type: cell-based; conditions: snb-19, 48 h; procedure, shortened: as §3
# [12] = system: NCI-H522; assay: Cytotoxicity against human NCI-H522 cells after 48 hrs by SRB assay; type: cell-based; conditions: nci-h522, 48 h; procedure, shortened: as §1
# [13] = system: HCT-116; assay: Cytotoxicity against human HCT116 cells after 48 hrs by SRB assay; type: cell-based; conditions: hct-116, 48 h; procedure, shortened: as §1
# [14] = system: OVCAR-3; assay: Cytotoxicity against human OVCAR3 cells after 48 hrs by SRB assay; type: cell-based; conditions: ovcar-3, 48 h; procedure, shortened: as §1
# [15] = system: HOP-62; assay: Growth inhibition of human HOP62 cells after 48 hrs by SRB assay; type: functional; conditions: HOP-62, 48 h; procedure, shortened: as §2
# [16] = system: SN12C; assay: Growth inhibition of human SN12C cells after 48 hrs by SRB assay; type: functional
# Procedure, shortened: (§4)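 NCI-60 panel cells grown in RPMI 1640 with 5% FBS and 2 mM L-glutamine, then seeded at 5000–40,000 cells/well by doubling time and preincubated for 24 h. Compound in DMSO was tested either at 10^-5 M alone or at 0.01–100 μM in five doses, for 48 h at 37 °C. Cells were fixed with cold TCA (10% final), stained with SRB, and read at 515 nm. GI50 was taken from % growth relative to time-zero and control wells.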
# [17] = system: SR; assay: Cytotoxicity against human SR cells after 48 hrs by SRB assay; type: cell-based; procedure, shortened: as §3
# [18] = system: EKVX; assay: Growth inhibition of human EKVX cells after 48 hrs by SRB assay; type: functional; procedure, shortened: as §2
# [19] = system: MDA-MB-231; assay: Cytotoxicity against human MDA-MB-231 cells after 48 hrs by SRB assay; type: cell-based; conditions: mda-mb-231, 48 h; procedure, shortened: as §1
# [20] = system: EKVX; assay: Cytotoxicity against human EKVX cells after 48 hrs by SRB assay; type: cell-based; procedure, shortened: as §1
# [21] = system: OVCAR-4; assay: Cytotoxicity against human OVCAR4 cells after 48 hrs by SRB assay; type: cell-based; conditions: ovcar-4, 48 h; procedure, shortened: as §1
# [22] = system: HT-29; assay: Growth inhibition of human HT-29 cells after 48 hrs by SRB assay; type: functional; conditions: HT-29, 48 h; procedure, shortened: as §2
# [23] = system: SNB-75; assay: Cytotoxicity against human SNB75 cells after 48 hrs by SRB assay; type: cell-based; conditions: snb-75, 48 h; procedure, shortened: as §3
# [24] = system: HOP-62; assay: Cytotoxicity against human HOP62 cells after 48 hrs by SRB assay; type: cell-based; conditions: hop-62, 48 h; procedure, shortened: as §1
# [25] = system: SK-MEL-28; assay: Growth inhibition of human SK-MEL-28 cells after 48 hrs by SRB assay; type: functional; conditions: SK-MEL-28, 48 h; procedure, shortened: as §4
# [26] = system: NCI-H522; assay: Growth inhibition of human NCI-H522 cells after 48 hrs by SRB assay; type: functional; conditions: NCI-H522, 48 h; procedure, shortened: as §2
# [27] = system: CAKI-1; assay: Growth inhibition of human Caki1 cells after 48 hrs by SRB assay; type: functional; conditions: CAKI-1, 48 h; procedure, shortened: as §2
# [28] = system: T47D; assay: Cytotoxicity against human T47D cells after 48 hrs by SRB assay; type: cell-based; procedure, shortened: as §3
# [29] = system: M14; assay: Cytotoxicity against human M14 cells after 48 hrs by SRB assay; type: cell-based; conditions: m14, 48 h; procedure, shortened: as §1
# [30] = system: OVCAR-8; assay: Growth inhibition of human OVCAR8 cells after 48 hrs by SRB assay; type: functional; conditions: OVCAR-8, 48 h; procedure, shortened: as §2
# [31] = system: A498; assay: Growth inhibition of human A498 cells after 48 hrs by SRB assay; type: functional; conditions: A498, 48 h; procedure, shortened: as §2
# [32] = system: NCI-H460; assay: Growth inhibition of human NCI-H460 cells after 48 hrs by SRB assay; type: functional; conditions: NCI-H460, 48 h; procedure, shortened: as §2
# [33] = system: DU-145; assay: Cytotoxicity against human DU145 cells after 48 hrs by SRB assay; type: cell-based; conditions: du-145, 48 h; procedure, shortened: as §1
# [34] = system: SNB-75; assay: Growth inhibition of human SNB75 cells after 48 hrs by SRB assay; type: functional; conditions: SNB-75, 48 h; procedure, shortened: as §4
# [35] = system: KM12; assay: Cytotoxicity against human KM12 cells after 48 hrs by SRB assay; type: cell-based; conditions: km12, 48 h; procedure, shortened: as §1
# [36] = system: MDA-MB-468; assay: Growth inhibition of human MDA-MB-468 cells after 48 hrs by SRB assay; type: functional; conditions: MDA-MB-468, 48 h; procedure, shortened: as §2
structure (smiles),measurement,setting,value
O=c1c2ccccc2nc(-c2ccco2)n1/N=C/c1ccccc1Cl,LC50,[1],> 100 µM
same,GI50,[2],2.92 µM
same,TGI,[2],6.8 µM
same,LC50,[3],> 100 µM
same,GI50,[4],5.73 µM
same,TGI,[4],> 100 µM
same,LC50,[5],> 100 µM
same,LC50,[6],> 100 µM
same,GI50,[7],4.96 µM
same,TGI,[7],34.1 µM
same,LC50,[8],> 100 µM
same,GI50,[9],4.78 µM
same,TGI,[9],> 100 µM
same,GI50,[10],3.12 µM
same,TGI,[10],> 100 µM
same,LC50,[11],> 100 µM
same,LC50,[12],82.9 µM
same,LC50,[13],> 100 µM
same,LC50,[14],> 100 µM
same,GI50,[15],3.56 µM
same,TGI,[15],13.7 µM
same,GI50,[16],4.89 µM
same,TGI,[16],> 100 µM
same,LC50,[17],> 100 µM
same,GI50,[18],7.23 µM
same,TGI,[18],> 100 µM
same,LC50,[19],> 100 µM
same,LC50,[20],> 100 µM
same,LC50,[21],> 100 µM
same,GI50,[22],3.42 µM
same,TGI,[22],> 100 µM
same,LC50,[23],> 100 µM
same,LC50,[24],> 100 µM
same,GI50,[25],4.45 µM
same,TGI,[25],18.6 µM
same,GI50,[26],2.14 µM
same,TGI,[26],6.45 µM
same,GI50,[27],7.99 µM
same,TGI,[27],34.8 µM
same,LC50,[28],> 100 µM
same,LC50,[29],> 100 µM
same,GI50,[30],3.98 µM
same,TGI,[30],25.8 µM
same,GI50,[31],5.76 µM
same,TGI,[31],16.7 µM
same,GI50,[32],3.45 µM
same,TGI,[32],8.41 µM
same,LC50,[33],> 100 µM
same,GI50,[34],4.1 µM
same,TGI,[34],7.51 µM
same,LC50,[35],> 100 µM
same,GI50,[36],9.96 µM
same,TGI,[36],> 100 µM
